# The source made the active and inactive calls. The calls are words filed in the database; no cut-off is given here.
# Legend:
# [1] = Cytotoxicity against human Hep2 cells assessed as growth inhibition; type: functional; conditions: HEp-2, read-out: ED50 (the source's name)
# Outline: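 Human epidermoid carcinoma No. 2 (H.Ep. No. 2) cells grown in culture with compound. ED50 is the concentration that holds growth of treated cells to 50% of untreated controls.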
# [2] = system: L1210; assay: Antitumor activity against mouse L1210 cells allografted in ip dosed BD2F1 mouse assessed as increase in life span administered 1 to 9 days measured on day 10 to 12 relative to control; type: functional
# [3] = system: HEp-2; assay: Resistance ratio of ED50 for hypoxanthine-guanine phosphoribosyl transferase/adenosine kinase deficient 6-mercaptopurine/6-(methylthio)purine ribonucleoside-resistant human Hep2 cells to ED50 for wild type human Hep2 cells; type: functional
# [4] = system: HEp-2; assay: Resistance ratio of ED50 for adenine phosphoribosyltransferase/adenosine kinase deficient 2-fluoro adenine/2-fluoro adenosine-resistant human Hep2 cells to ED50 for wild type human Hep2 cells; type: functional
# [5] = system: HEp-2; assay: Resistance ratio of ED50 for adenosine kinase deficient 6-(methylthio)purine ribonucleoside-resistant human Hep2 cells to ED50 for wild type human Hep2 cells; type: functional
# Outline: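 ED50 is measured as growth inhibition to 50% of untreated controls in an H.Ep. No. 2 subline resistant to 6-(methylthio)purine ribonucleoside that lacks adenosine kinase. It is divided by the ED50 in the sensitive (wild) H.Ep. No. 2 line.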
# [6] = system: L1210; assay: Antitumor activity against mouse L1210 cells allografted in BD2F1 mouse assessed as increase in life span at 60 mg/kg, ip administered 1 to 9 days measured on day 10 to 12 relative to control; type: functional; conditions: route intraperitoneal
# [7] = system: L1210; assay: Antitumor activity against mouse L1210 cells allografted in BD2F1 mouse assessed as increase in life span at 90 mg/kg, ip administered 1 to 9 days measured on day 10 to 12 relative to control; type: functional; conditions: route intraperitoneal
# [8] = system: L1210; assay: Antitumor activity against mouse L1210 cells allografted in BD2F1 mouse assessed as increase in life span at 40 mg/kg, ip administered 1 to 9 days measured on day 10 to 12 relative to control; type: functional; conditions: route intraperitoneal
# [9] = Drug degradation in buffer assessed as formation of 3,6-Dihydro-3-beta-D-ribofuranosyl-7H-1,2,3-triazolo[4,5-d]-pyrimidine-7-thione at pH 7.3 after 6 days by HPLC analysis; type: physicochemical; conditions: pH 7.3, 144 h
# Outline: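 Conversion in pH 7.3 buffer, under conditions meant to mirror the cytotoxicity assay, followed by high-pressure liquid chromatography.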
# [10] = system: HEp-2; assay: Cytotoxicity against human Hep2 cells assessed as growth inhibition at 50 uM; type: functional, cell-based
Structure (SMILES),EC50 [1],Ratio ED50 [4],Ratio ED50 [5],further results
CCCCNc1ncnc2c1nnn2[C@@H]1O[C@H](CO)[C@@H](O)[C@H]1O,300 nM,,,
CSc1ncnc2nn([C@@H]3O[C@H](CO)[C@@H](O)[C@H]3O)nc12,6000 nM,,,
Nc1ncnc2nn([C@@H]3O[C@H](CO)[C@@H](O)[C@H]3O)nc12,> 70000 nM,,,
Nc1ncnc2c1nnn2[C@@H]1O[C@H](CO)[C@@H](O)[C@H]1O,800 nM,2,2,ILS [2]: 39%; Ratio ED50 [3]: 60
CSc1ncnc2[nH]nnc12,> 300000 nM,,,
CSc1ncnc2c1nnn2[C@@H]1O[C@H](COC(C)=O)[C@@H](OC(C)=O)[C@H]1OC(C)=O,500 nM,,,
CCOc1ncnc2c1nnn2[C@@H]1O[C@H](CO)[C@@H](O)[C@H]1O,100 nM,,20,
OC[C@H]1O[C@@H](n2nnc3c(S)ncnc32)[C@H](O)[C@@H]1O,1000 nM,40,90,
CSc1ncnc2c1nnn2[C@@H]1O[C@H](CO)[C@@H](O)[C@H]1O,20 nM,3000,2000,ILS [2]: 23%
OC[C@H]1O[C@@H](Nc2ncnc3snnc23)[C@H](O)[C@@H]1O,100 nM,,,ILS at 60 mg/kg [6]: 28%; ILS at 90 mg/kg [7]: 36%; ILS at 40 mg/kg [8]: 25%; Stability [9]: Stable
CC(C)=CCNc1ncnc2c1nnn2[C@@H]1O[C@H](CO)[C@@H](O)[C@H]1O,< 3000 nM,,,
CSc1ncnc2nn([C@@H]3O[C@H](COC(C)=O)[C@@H](OC(C)=O)[C@H]3OC(C)=O)nc12,7000 nM,,,
COc1ncnc2c1nnn2[C@@H]1O[C@H](CO)[C@@H](O)[C@H]1O,300 nM,6,6,ILS [2]: 29%
CCSc1ncnc2c1nnn2[C@@H]1O[C@H](CO)[C@@H](O)[C@H]1O,100 nM,300,,
Nc1ncnc2snnc12,,,,growth inhibition (GI) [10]: inactive
